Compounds with a hit are over-represented: about 0.81% of the library has one in this group of screens.
PKD1 inh: PKD1 (human) kinase inhibition. Q15139. PKD1 kinase fluorescence polarization assay. inhibition, % (test concentration not listed). 0.056% of 200,000 active. AID 797; in the data active = inhibition above about 50%
Pf gamet viab: kills late stage P. falciparum gametocytes; P. falciparum stage V gametocytes, ATP luminescence, 24 h; inhibition, % at 10.9 µM; 0.065% of 150,000 active; AID 743093;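 active = inhibition above the mean plus 3 SD of compounds within the control limits, set per campaign, cut at about 38% in these data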;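 also: 0% = DMSO wells and 100% = medium only without gametocytes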
DTT redox prof: compounds producing H2O2 with reducing agent – biochemical, NIH compound library profiling, artefact control for MLSCN library redox annotation, primary screen; DTT-dependent redox cycling H2O2, phenol red/HRP absorbance; 100% = 100 µM peroxide control, 0% = buffer; activation, % at 10 µM; 0.03% of 200,000 active;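 active = activation of at least 50% relative to the plate's high and low controls in the primary single-dose screen; inactive = activation below 50%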;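 also: compound incubated with DTT at 0.8 mM final as the reducing agent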
Rad51 HR inh: Rad51 (human) homologous recombination inhibition; Q06609; hRad51 DNA strand exchange, fluorescence dequenching; inhibition, % at 10 µM; 0.085% of 200,000 active;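 active = inhibition above 40% at the single screening dose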;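 also: 0% = DMSO control wells and 100% = blanks with heterologous ssDNA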
Target sequence (Q06609 whole entry, looked up): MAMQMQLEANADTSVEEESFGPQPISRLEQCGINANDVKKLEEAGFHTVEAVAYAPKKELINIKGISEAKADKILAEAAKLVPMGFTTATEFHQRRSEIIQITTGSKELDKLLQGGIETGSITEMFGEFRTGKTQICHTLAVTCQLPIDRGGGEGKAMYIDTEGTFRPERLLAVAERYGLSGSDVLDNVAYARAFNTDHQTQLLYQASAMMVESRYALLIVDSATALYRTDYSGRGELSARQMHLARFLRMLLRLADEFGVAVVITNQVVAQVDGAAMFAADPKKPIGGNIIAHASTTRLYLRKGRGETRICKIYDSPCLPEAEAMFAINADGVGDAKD
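material = hRad51 filaments on single-stranded DNA | reagent = Donor/quencher-labelled 47-bp dsDNA substrate | compound = 10 µM final, single point | schedule = strand-exchange reaction 15 min at room temperature | measured by = fluorescein emission 520 nm, excitation 485 nm | read-out basis = % inhibition versus plate control and blank means | benchmarks = plate controls and plate blanks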
Efa HMGR inh: blocks class II HMG-CoA reductase of Enterococcus faecalis; purified E. faecalis HMGR, NADPH absorbance 340 nm kinetic; inhibition, % at 10 µM; 0.41% of 190,000 active;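 active = inhibition above a set limit, the median over all tested compounds plus 3 SD, cut at about 9.5% in these data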;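 also: enzyme runs in reverse so mevalonate oxidation gives rising NADPH absorbance; 0% = complete reaction with DMSO and 100% = background rate lacking mevalonate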
Calpain2 inh: blocks pig calpain II enzyme activity | purified calpain II, fluorogenic peptide substrate, 30 min | inhibition, % at 16 µM | 0.37% of 220,000 active | AID 1236;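 active = inhibition above about 50%, limit read from the data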
Numbers without * were called inactive; . = not tested or not shown.

SMILES	PKD1 inh	Pf gamet viab	DTT redox prof	Rad51 HR inh	Efa HMGR inh	Calpain2 inh
CCOC(=O)CN1N=C(/C=C/c2ccc(C(C)C)cc2)CCC1=O	-2.5	-5.2	0.0	12.3	2.1	54.7*
CCNC(=S)Nc1ccc2c(c1)oc1ccccc12	.	18.9	.	.	.	.
Cc1cccc2c(=O)cc(C)n(CC(N)=O)c12	.	-6.5	.	-11.8	.	26.5
Cc1ccc(C)c(N2CCN(C(=O)C3CCCCN3S(=O)(=O)c3ccc(F)cc3)CC2)c1 (stereo unspecified)	-4.2	.	0.2	3.4	-3.6	57.5*
CC(C)COP(=O)(OCC(C)C)C(Nc1ccccc1)c1ccc2c(c1)OCO2 (stereo unspecified)	0.6	10.7	-5.3	.	-4.5	51.5*
CN1N=C(C(=O)N=c2sc3ccccc3n2C)CCC1=O	.	-29.2	.	.	.	.
CC(=O)NNc1ncnc2c1cnn2-c1ccc(C)c(Cl)c1	1.8	17.5	0.3	0.4	11.5*	-7.0
COc1cccc(NC(=S)/C(=C(\[O-])c2ccc(OC(F)F)cc2)[n+]2ccccc2)c1	-5.6	10.4	-2.7	-0.8	10.9*	2.8
O=C(Cc1ccccc1)NCCS(=O)c1ccc(Cl)cc1 (stereo unspecified)	-2.4	-9.8	-6.9	-0.2	-0.7	8.7
COc1ccc(-c2csc(NC(=O)c3ccccc3NS(=O)(=O)c3ccc(F)c(F)c3)n2)cc1	-2.3	13.0	-0.5	-11.2	-1.4	60.5*
Cc1cccc(C(=O)NC2CCN(C(=O)Nc3ccccc3C)CC2)c1	-1.1	15.6	-0.9	-3.3	14.1*	12.6
COc1cc(/C=N/NC(=O)COc2ccc(-n3cnnn3)cc2)ccc1OCC(N)=O	.	-16.1	.	12.7	.	-4.9
O=C(NC(=O)c1ccc(Cl)cc1)Nc1ccc(-c2cnco2)cc1	.	.	.	11.2	.	-2.7
CCOC(=O)CNC(=O)N1CCCC(Cc2ccccc2)(C(=O)OCC)C1 (stereo unspecified)	.	-13.2	.	.	.	.
CCn1c(C)nc2cc(S(N)(=O)=O)ccc21	-0.6	11.2	-0.9	7.5	-3.6	-20.6
CC(C)(C)NC(=O)c1ccc(Sc2ccccc2)c([N+](=O)[O-])c1	9.4	-25.4	-1.2	8.8	-2.3	54.1*
O=C1NC[C@@H](Cc2cccc3ccccc23)N(CCCCC2CCCCC2)C1=O	.	-4.7	.	.	.	.
Cc1ccc(C(=O)NCCc2ccncc2)cc1	5.0	-9.2	2.3	3.8	11.9*	-11.1
COc1ccc(NC(C)c2cc(Cl)ccc2O)cc1 (stereo unspecified)	1.1	-53.5	-2.0	-7.1	-2.8	50.2*
O=C(O)CSc1nnc(CSc2nc3ccccc3s2)n1-c1ccccc1	1.3	-12.3	-0.9	3.4	10.7*	-9.8
COc1ccccc1N1CCN(c2nccc(C)n2)CC1	.	-6.8	.	.	.	.
CCCCOCCCNC(=O)c1ccc(OC)cc1	-3.4	19.7	0.2	1.6	-2.4	5.3
NNC(=S)Nc1cccc(-c2n[nH]c(=S)o2)c1	.	-6.0	.	9.9	.	-28.3
O=C(Nc1cccc([N+](=O)[O-])c1)c1cccc(C(=O)Nc2cccc([N+](=O)[O-])c2)c1	.	.	.	-0.1	.	55.8*
O=C(Nc1ccc(Cl)c(Cl)c1)Nc1nnc(-c2ccncc2)s1	-6.0	2.0	0.6	0.4	-8.4	101.6*
SMILES	PKD1 inh	Pf gamet viab	DTT redox prof	Rad51 HR inh	Efa HMGR inh	Calpain2 inh
Cc1cccc(C)c1NC(=O)Cn1nnnc1N	2.3	-8.4	-0.1	-3.2	13.0*	-10.3
O=C(Nc1ccc(Cl)cc1Cl)c1cc2ccccc2o1	.	13.8	.	.	.	.
CSCCCNC(=S)N(C)CC(=O)Nc1ccc(C)cc1	0.4	.	-2.1	8.4	-8.9	22.1
Cc1nc(NCc2ccco2)c(C#N)c2c1COC(C)(C)C2	-6.0	.	-0.5	-3.7	-0.1	-22.1
CCOc1ccccc1NC(=O)N1CCC(NC(=O)c2cccc(C)c2)CC1	21.4	.	1.7	-1.1	-1.5	-20.2
Cc1cc(N2CCOCC2)nc(SCC(=O)OCc2ccccc2)n1	-7.4	-24.9	-1.0	.	11.3*	-8.0
Cc1ccc(Oc2ccc(C(=O)NCc3ccncc3)cc2)cc1	-8.9	13.8	-2.0	2.9	-1.4	50.2*
O=C(CCOc1ccccc1)Nc1ccc(S(=O)(=O)N2CCCC2)cc1	13.1	-18.5	2.0	-1.1	-3.9	56.9*
COc1cc(/C=C2/SC(=S)NC2=O)ccc1OS(=O)(=O)c1ccc(C)cc1	-8.7	.	0.2	-29.9	0.9	62.9*
CC1=C(C(=O)OCc2ccccc2)C(c2cccs2)N2C(=O)CCSC2=N1 (stereo unspecified)	-6.7	22.5	-0.3	3.9	2.0	60.6*
CNCc1nc2ccccc2[nH]1	-3.0	11.9	0.0	1.3	12.5*	-8.1
CC(C)(C)c1nc(SCC(=O)c2ccccc2)c2ccccc2n1	3.6	-24.6	-2.8	-9.2	-7.0	51.9*
Cn1c(SCC(=O)Nc2ccc(NC(=O)c3cccs3)cc2)nnc1-c1ccncc1	-6.0	.	1.2	-0.8	10.9*	-76.2
Nc1nc(N)nc(-c2cccc(Cl)c2)n1	.	14.3	.	.	.	.
Cc1ccc(C)c(N=Cc2ccc(-c3ccc([N+](=O)[O-])cc3)o2)c1	-4.2	-50.9	-0.2	-2.9	15.8*	-110.7
COC(=O)c1cnc(N2CCCN(S(=O)(=O)c3ccc(C(F)(F)F)cc3)CC2)nc1C(F)(F)F	.	11.9	.	.	.	-5.6
CN1CCCN(C(=O)CC2(CC(=O)O)CCCC2)CC1	-0.5	.	0.0	-1.0	5.0	-2.0
CC(=O)N(CC(=O)Nc1nn(-c2ccccc2)nc1C(N)=O)Cc1ccccc1	9.8	17.6	1.6	-34.1	-4.5	-63.8
CCCc1ccc(C(=O)NC(=O)c2ccccc2O)cc1	.	-0.7	.	2.1	.	-2.4
COc1ccc(OC)c(NC(=O)CSc2nc3ccccc3c3nc4ccccc4n23)c1	-0.4	.	0.5	-7.0	-2.0	69.5*
C=CCn1c(Oc2ccccc2)nc2c1c(=O)n(C)c(=O)n2C	1.2	.	-0.1	-2.2	16.3*	-17.1
COc1ccc(C(=O)NC2CCN(CC(=O)Nc3cccc(C)c3)CC2)cc1OC	-1.8	.	-0.2	8.2	10.9*	-18.5
CCOC(=O)N1CCc2c(sc3c2c(=O)n(Cc2ccccc2)c(=O)n3CC(=O)NCCOC)C1	-1.7	-0.2	0.4	2.1	-8.0	57.7*
O=C(Nc1ccc2c(c1)C(=O)N(CC1CCCO1)C2=O)c1ccccc1Br (stereo unspecified)	-10.6	.	5.7	3.9	12.0*	-402.1
CC(C)(C)NC(=O)C(c1ccc(O)cc1)N(C(=O)Cn1nnc(-c2ccc(F)cc2)n1)c1ccccc1F (stereo unspecified)	-11.9	8.6	-0.8	7.8	-0.1	-75.3
O=S(=O)(NC1CCCCC1)c1ccc(N2CCOCC2)nc1	.	-13.8	.	18.4	.	-2.6
CC(=O)c1sc(NC(=O)COc2ccc(Cl)cc2C)nc1C	.	-1.5	.	-15.5	.	14.3

Screens as filed in PubChem BioAssay.
